The source of these data is ChEMBL document CHEMBL4229344 (Eur J Med Chem, 2018).

Series [1] has as its target Serine/threonine-protein kinase 32A (Homo sapiens) (UniProt Q8WU08). Description: Binding affinity to wild-type human full length YANK1 (M1 to L396 residues) expressed in mammalian expression system assessed as residual binding level at 1 uM by Kinomescan method relative to control. The essentials:
(§1)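 Single-concentration KINOMEscan (DiscoverX) binding screen at 1 μM against a panel of 468 purified kinases and mutants. The read-out is binding relative to control.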

Series [2] addresses Mitogen-activated protein kinase 15 (Homo sapiens) (UniProt Q8TD08). Kind of series: Binding affinity to wild-type human partial length ERK8 (M1 to P437 residues) expressed in bacterial expression system assessed as residual binding level at 1 uM by Kinomescan method relative to control.
Series [3] addresses Calcium-dependent protein kinase 1 (Plasmodium falciparum) (UniProt P62344). Description: Binding affinity to wild-type Plasmodium falciparum 3D7 full length CDPK1 (M1 to S524 residues) expressed in mammalian expression system assessed as residual binding level at 1 uM by Kinomescan method relative to control. The essentials:
(§2)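 KINOMEscan competition binding against 468 purified kinases/mutants, test compound at 1 µM; residual binding relative to control.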

The target of series [4] is Calcium/calmodulin-dependent protein kinase type II subunit beta (Homo sapiens) (UniProt Q13554). Description: Binding affinity to wild-type human partial length CAMK2B (M1 to Q380 residues) expressed in bacterial expression system assessed as residual binding level at 1 uM by Kinomescan method relative to control.
Series [5] addresses Dual serine/threonine and tyrosine protein kinase (Homo sapiens) (UniProt Q6XUX3). Description: Binding affinity to wild-type human full length RIPK5 (M1 to T929 residues) expressed in mammalian expression system assessed as residual binding level at 1 uM by Kinomescan method relative to control. The essentials: as §1
The target in series [6] is Casein kinase II subunit alpha' (Homo sapiens) (UniProt P19784). Description: Binding affinity to wild-type human full length CSNK2A2 (M1 to R350 residues) expressed in mammalian expression system assessed as residual binding level at 1 uM by Kinomescan method relative to control. A digest of the protocol:
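Single-concentration (1 μM) competition-binding screen run by KINOMEscan against a panel of 468 purified kinases and mutants. The read-out is the relative binding activity of the test compound to each kinase.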

In series [7] the target is Ephrin type-B receptor 2 (Homo sapiens) (UniProt P29323). Description: Binding affinity to wild-type human partial length EPHB2 (I597 to L902 residues) expressed in bacterial expression system assessed as residual binding level at 1 uM by Kinomescan method relative to control.
Series [8] relates to NCI-H1703. Description: Antiproliferative activity against human NCI-H1703 cells after 72 hrs in presence of PDGF-AA by CellTiter-Glo or CCK-8 assay. Conditions: NCI-H1703, 72 h. Type of series: functional. The essentials:
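Cells in RPMI 1640 with 10% FBS at 37 °C, 5% CO2, seeded at 1–3 × 10^4 cells/mL with serial compound dilutions for 72 h. Viability read by CellTiter-Glo luminescence or CCK-8 absorbance (450/655 nm), normalized to DMSO control.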
In general terms: Cellular ATP, detected with luciferase, serves as a proxy for viable cell number.

Series [9] has as its target Tyrosine-protein kinase HCK (Homo sapiens) (UniProt P08631). Description: Binding affinity to wild-type human full length HCK (M22 to P526 residues) expressed in bacterial expression system assessed as residual binding level at 1 uM by Kinomescan method relative to control. The essentials: as §2
Series [10] concerns the target Serine/threonine-protein kinase Chk1 (Homo sapiens) (UniProt O14757). Description: Binding affinity to wild-type human partial length CHEK1 (M1 to G289 residues) expressed in bacterial expression system assessed as residual binding level at 1 uM by Kinomescan method relative to control.
The target of series [11] is Serine/threonine-protein kinase MRCK beta (Homo sapiens) (UniProt Q9Y5S2). Kind of series: Binding affinity to wild-type human partial length MRCKB (L56 to S417 residues) expressed in bacterial expression system assessed as residual binding level at 1 uM by Kinomescan method relative to control.
Series [12] deals with Platelet-derived growth factor receptor alpha (Homo sapiens, UniProt P16234). Kind of series: Inhibition of PDGFRalpha in human EOL-1 cells assessed as decrease in STAT3 phosphorylation at Y705 residue up to 300 nM after 2 hrs by Western blot analysis. Type of series: cell-based.
For series [13], the target named is Tyrosine-protein kinase JAK3 (Homo sapiens) (UniProt P52333). Description: Binding affinity to wild-type human partial length JAK3 JH1 catalytic domain (I781 to S1124 residues) expressed in mammalian expression system assessed as residual binding level at 1 uM by Kinomescan method relative to control.
The target in series [14] is Hepatocyte growth factor receptor (Homo sapiens) (UniProt P08581). Description: Binding affinity to wild-type human partial length MET (D1010 to S1367 residues) expressed in bacterial expression system assessed as residual binding level at 1 uM by Kinomescan method relative to control.
Series [15] concerns the target Cyclin-G-associated kinase (Homo sapiens) (UniProt O14976). Kind of series: Binding affinity to wild-type human partial length GAK (G13 to Y338 residues) expressed in bacterial expression system assessed as residual binding level at 1 uM by Kinomescan method relative to control. The essentials: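 Kinome-wide competition binding screen against a panel of 468 purified kinases/mutants, with the test compound at a single concentration of 1 μM. Read-out is the relative binding activity of each kinase in the presence of compound.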

Series [16] concerns the target Macrophage-stimulating protein receptor (Homo sapiens) (UniProt Q04912). Kind of series: Binding affinity to wild-type human partial length MST1R (I1057 to L1363 residues) expressed in bacterial expression system assessed as residual binding level at 1 uM by Kinomescan method relative to control.
Series [17] addresses NUAK family SNF1-like kinase 1 (Homo sapiens) (UniProt O60285). Description: Binding affinity to wild-type human partial length ARK5 (E25 to I332 residues) expressed in bacterial expression system assessed as residual binding level at 1 uM by Kinomescan method relative to control. A digest of the protocol:
as §1

Series [18] deals with Serine/threonine-protein kinase PLK2 (Homo sapiens) (UniProt Q9NYY3). Description: Binding affinity to wild-type human partial length PLK2 (H58 to F354 residues) expressed in mammalian expression system assessed as residual binding level at 1 uM by Kinomescan method relative to control. The essentials:
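KINOMEscan competition binding against a panel of 468 purified kinases/mutants, compound tested at 1 μM; readout is relative binding activity versus control.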

Series [19] addresses Mitogen-activated protein kinase kinase kinase kinase 2 (Homo sapiens) (UniProt Q12851). Description: Binding affinity to wild-type human partial length MAP4K2 (M1 to G318 residues) expressed in mammalian expression system assessed as residual binding level at 1 uM by Kinomescan method relative to control.
A short description of series [20]: Oral bioavailability in Sprague-Dawley rat at 10 mg/kg. It counts as ADME, organism-based. Conditions: in vivo. A digest of the protocol: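 Male Sprague-Dawley rats, 6–8 weeks old and fasted overnight, dosed IV at 1 mg/kg or PO at 10 mg/kg. Formulation was 5% DMSO/40% PEG400/55% saline (1 mg/mL). Jugular blood collected on heparin from 1 min to 8 h (IV) or 5 min to 24 h (PO). Plasma separated by centrifugation at 2–8 °C and stored at −80 °C.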

Activity calls are given as the source filed them. No cut-off for these calls is given here.

Regarding `Cc1ccc(NC(=O)c2ccc(CN(CCN(C)C)C(=O)c3cccnc3)cc2)cc1Nc1nccc(-c2cccnc2)n1`, the Activity was determined as 100% in series [1]; 71% in series [2]; 82% in series [3]; 99% in series [4]; 81% in series [5]; 88% in series [6]. The Activity in series [7] was 100%; in series [9] it was 83%; in series [10], 100%; in [11], 99%; in series [13], 100%; in series [14], 90%. In addition, the Activity in series [15] came out at 82%; in series [16] it was 100%; in series [17] it was 93%; in series [18], 87%; in [19], 100%. Also, the GI50 – broadly, the concentration at which growth is held to half of that of the control – in series [8] worked out at 2990 nM. Moreover, in [12], the inhibition entry was “Active”. For the same molecule, in [20], the bioavailability (commonly the share of a dose that reaches the circulation, judged against a reference dose that is usually intravenous) was 1.96%.
